According to ChEMBL document CHEMBL1926588, “Sulfur and selenium derivatives of quinazoline and pyrido[2,3-d]pyrimidine: synthesis and study of their potential cytotoxic activity in vitro” (Eur J Med Chem, 2012):

What was measured:
[1] = Cytotoxicity against human BEAS2B cells after 72 hrs by MTT assay; type: cell-based, BEAS-2B; conditions: for GI50 at 72 h: BEAS2B cells; for LC50 / TGI: beas-2b, 72 h
Outline: (§1)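 MTT read-out after 72 h exposure at 37 °C in humidified 5% CO2, with five concentrations between 0.01 and 100. GI50 is 50% growth reduction versus untreated controls, TGI is complete growth inhibition, and LC50 is the concentration killing 50% of cells. Minimum three independent experiments.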

[2] = Cytotoxicity against human 184B5 cells after 72 hrs by MTT assay; type: cell-based; conditions: for GI50 at 72 h: 184B5 cells; for LC50 / TGI: 184b5, 72 h; outline: as §1
HT-29 = experiment: Cytotoxicity against human HT-29 cells after 72 hrs by MTT assay; type: functional; conditions: HT-29, 72 h; for CC50: read-out: LC50 (the source's name); outline: as §1
MCF7 = experiment: Cytotoxicity against human MCF7 cells after 72 hrs by MTT assay; type: functional; conditions: MCF7, 72 h; outline: as §1
CCRF-CEM = experiment: Cytotoxicity against human CCRF-CEM cells after 72 hrs by MTT assay; type: functional; conditions: for CC50: read-out: LC50 (the source's name); outline: as §1
[3] = Cytotoxicity against human HTB-54 cells after 72 hrs by MTT assay; type: functional; conditions: HTB-54, 72 h; for CC50: read-out: LC50 (the source's name); outline: as §1

SMILES | GI50 at 72 h [1] | LC50 [1] | TGI [1] | GI50 at 72 h [2] | LC50 [2] | TGI [2] | GI50 (HT-29) | TGI (HT-29) | CC50 (HT-29) | GI50 (MCF7) | LC50 (MCF7) | TGI (MCF7) | GI50 (CCRF-CEM) | TGI (CCRF-CEM) | CC50 (CCRF-CEM) | GI50 [3] | TGI [3] | CC50 [3]
Nc1nc([SeH])nc2ncccc12 | 5.89 µM | > 100 µM | 87.73 µM | 5.2 µM | 74.98 µM | 31.05 µM | 36.3 µM | 89.6 µM | > 100 µM | 37.3 µM | > 100 µM | > 100 µM | 30.9 µM | 61.5 µM | 92.1 µM | 44.3 µM | 96.6 µM | > 100 µM
CSc1ccc(CNc2nc([SeH])nc3ccccc23)cc1 | 0.41 µM | > 100 µM | 58.21 µM | 6.84 µM | > 100 µM | 86.27 µM | 42.9 µM | > 100 µM | > 100 µM | 48.1 µM | > 100 µM | > 100 µM | 71.9 µM | > 100 µM | > 100 µM | 45.5 µM | > 100 µM | > 100 µM
CSc1nc(NCCCCCO)c2ccccc2n1 | 39.3 µM | > 100 µM | 99.35 µM | 49.9 µM | > 100 µM | > 100 µM | > 100 µM | > 100 µM | > 100 µM | 62 µM | > 100 µM | > 100 µM | > 100 µM | > 100 µM | > 100 µM | 31.4 µM | 71.4 µM | > 100 µM
CSc1ccc(CNc2nc([Se]C)nc3ccccc23)cc1 | 35.9 µM | > 100 µM | 78.54 µM | 37.1 µM | > 100 µM | > 100 µM | 72.7 µM | > 100 µM | > 100 µM | 54.1 µM | > 100 µM | > 100 µM | 48.7 µM | 86.9 µM | > 100 µM | 37.9 µM | 72.4 µM | > 100 µM
C[Se]c1nc(N)c2ccccc2n1 | 23.6 µM | 85.52 µM | 54.56 µM | 24.4 µM | 93.68 µM | 59.04 µM | 27.6 µM | 74.8 µM | > 100 µM | 46.5 µM | > 100 µM | > 100 µM | 65.1 µM | > 100 µM | > 100 µM | 18 µM | 88.7 µM | > 100 µM
[Se]=C=NCc1ccccc1 [BENZYLISOSELENOCYANATE] | 4.1 µM | 69.59 µM | 32.75 µM | 15.5 µM | 74.86 µM | 45.15 µM | 21 µM | 44.5 µM | 68.1 µM | 27.9 µM | 95.5 µM | 61.7 µM | 28.7 µM | 57.7 µM | 86.7 µM | 5.98 µM | 33.4 µM | 66.1 µM
CSc1ccc(CNc2nc(SC)nc3ccccc23)cc1 | 22.7 µM | 95.93 µM | 59.11 µM | 22 µM | > 100 µM | > 100 µM | 34.7 µM | > 100 µM | > 100 µM | 47.3 µM | > 100 µM | > 100 µM | > 100 µM | > 100 µM | > 100 µM | 7.22 µM | 44.5 µM | 89.1 µM
